Assay results taken from ChEMBL document CHEMBL2401717, “Synthesis and bioactive evaluation of novel hybrids of metronidazole and berberine as new type of antimicrobial agents and their transportation behavior by human serum albumin” (Bioorg Med Chem, 2013).
≈ marks a conversion by molar mass, not a printed value.

Tests used:
Candida = experiment: Antifungal activity against Candida mycoderma after 24 hrs by twofold broth dilution method; assay type: functional
Method in brief: (§1)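 MIC by NCCLS-recommended twofold broth microdilution, run in triplicate. Strains: B. subtilis ATCC6633, E. coli DH52, M. luteus ATCC4698, P. vulgaris ATCC6896, S. dysenteriae, S. aureus ATCC25923, MRSA N315, C. albicans ATCC76615, C. mycoderma. References were chloromycin, norfloxacin and berberine for bacteria, and fluconazole for fungi.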

Proteus vulgaris = experiment: Antibacterial activity against Proteus vulgaris after 24 hrs by twofold broth dilution method; assay type: functional; method in brief: as §1
Candida albicans = experiment: Antifungal activity against Candida albicans after 24 hrs by twofold broth dilution method; assay type: functional; method in brief: as §1
Pseudomonas aeruginosa = experiment: Antibacterial activity against Pseudomonas aeruginosa after 24 hrs by twofold broth dilution method; assay type: functional
Method in brief: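 Twofold broth dilution in 96-well microplates following NCCLS guidance; MIC read as the endpoint; tests run in triplicate.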

Shigella dysenteriae = experiment: Antibacterial activity against Shigella dysenteriae after 24 hrs by twofold broth dilution method; assay type: functional; method in brief: as §1
Escherichia coli = experiment: Antibacterial activity against Escherichia coli DH52 after 24 hrs by twofold broth dilution method; assay type: functional; conditions: DH52, 24 h; method in brief: as §1
Micrococcus luteus = experiment: Antibacterial activity against Micrococcus luteus ATCC 4698 after 24 hrs by twofold broth dilution method; assay type: functional; conditions: ATCC 4698, 24 h; method in brief: as §1
Bacillus subtilis = experiment: Antibacterial activity against Bacillus subtilis after 24 hrs by twofold broth dilution method; assay type: functional; method in brief: as §1
Staphylococcus aureus [1] = experiment: Antibacterial activity against Staphylococcus aureus ATCC 25923 after 24 hrs by twofold broth dilution method; assay type: functional; conditions: ATCC 25923, 24 h; method in brief: as §1
Staphylococcus aureus [2] = experiment: Antibacterial activity against methicillin-resistant Staphylococcus aureus N315 after 24 hrs by twofold broth dilution method; assay type: functional; conditions: N315, 24 h; method in brief: as §1
[3] = Stability of the compound at pH 6.5 to 8.5 after 30 mins by UV spectrophotometry; assay type: physicochemical; conditions: buffer, pH 6.5, 0.5 h
Method in brief: (§2)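 Stability followed by UV spectrometry across pH 6.5–8.5 and temperatures 30–80 °C.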

[4] = Stability of the compound at 30 to 80 degC after 30 mins by UV spectrophotometry; assay type: physicochemical; conditions: 0.5 h; method in brief: as §2
[5] = Solubility of the compound in phosphate buffer at pH 7.5 after 20 hrs by UV spectrophotometry; assay type: physicochemical
Method in brief: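 Phosphate buffer pH 7.5 added to solid; suspension sonicated 10 min, then shaken at room temperature for 20 h and centrifuged. Supernatant concentration read by UV absorbance against a regression calibration curve (278 and 340 nm).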

[6] = Octanol-water partition coefficient, log P of the compound after 24 hrs by UV-Vis spectrophotometry; assay type: physicochemical

O=[N+]([O-])c1cncn1CCN(CCBr)Cc1ccc(Cl)c(Cl)c1
MIC (Candida): 128 µg/mL (≈ 303 µM)
MIC (Proteus vulgaris): 32 µg/mL (≈ 75.8 µM)
MIC (Candida albicans): 16 µg/mL (≈ 37.9 µM)
MIC (Pseudomonas aeruginosa): 16 µg/mL (≈ 37.9 µM)
MIC (Shigella dysenteriae): 8 µg/mL (≈ 19 µM)
MIC (Escherichia coli): 16 µg/mL (≈ 37.9 µM)
MIC (Micrococcus luteus): 128 µg/mL (≈ 303 µM)
MIC (Bacillus subtilis): 32 µg/mL (≈ 75.8 µM)
MIC (Staphylococcus aureus [1]): 32 µg/mL (≈ 75.8 µM)
MIC (Staphylococcus aureus [2]): 32 µg/mL (≈ 75.8 µM)

O=[N+]([O-])c1cncn1CCN(CCBr)Cc1ccccc1Cl
MIC (Candida): 32 µg/mL (≈ 82.5 µM)
MIC (Proteus vulgaris): 16 µg/mL (≈ 41.3 µM)
MIC (Candida albicans): 8 µg/mL (≈ 20.6 µM)
MIC (Pseudomonas aeruginosa): 16 µg/mL (≈ 41.3 µM)
MIC (Shigella dysenteriae): 16 µg/mL (≈ 41.3 µM)
MIC (Escherichia coli): 8 µg/mL (≈ 20.6 µM)
MIC (Micrococcus luteus): 64 µg/mL (≈ 165 µM)
MIC (Bacillus subtilis): 8 µg/mL (≈ 20.6 µM)
MIC (Staphylococcus aureus [1]): 8 µg/mL (≈ 20.6 µM)
MIC (Staphylococcus aureus [2]): 16 µg/mL (≈ 41.3 µM)

O=[N+]([O-])c1cncn1CCN(CCBr)Cc1cccc(Cl)c1
MIC (Candida): 64 µg/mL (≈ 165 µM)
MIC (Proteus vulgaris): 256 µg/mL (≈ 660 µM)
MIC (Candida albicans): 64 µg/mL (≈ 165 µM)
MIC (Pseudomonas aeruginosa): 32 µg/mL (≈ 82.5 µM)
MIC (Shigella dysenteriae): 256 µg/mL (≈ 660 µM)
MIC (Escherichia coli): 64 µg/mL (≈ 165 µM)
MIC (Micrococcus luteus): 64 µg/mL (≈ 165 µM)
MIC (Bacillus subtilis): 64 µg/mL (≈ 165 µM)
MIC (Staphylococcus aureus [1]): 16 µg/mL (≈ 41.3 µM)
MIC (Staphylococcus aureus [2]): 64 µg/mL (≈ 165 µM)

O=[N+]([O-])c1cncn1CCN(CCBr)Cc1ccc(Cl)cc1
MIC (Candida): 128 µg/mL (≈ 330 µM)
MIC (Proteus vulgaris): 256 µg/mL (≈ 660 µM)
MIC (Candida albicans): 64 µg/mL (≈ 165 µM)
MIC (Pseudomonas aeruginosa): 64 µg/mL (≈ 165 µM)
MIC (Shigella dysenteriae): 256 µg/mL (≈ 660 µM)
MIC (Escherichia coli): 128 µg/mL (≈ 330 µM)
MIC (Micrococcus luteus): 128 µg/mL (≈ 330 µM)
MIC (Bacillus subtilis): 64 µg/mL (≈ 165 µM)
MIC (Staphylococcus aureus [1]): 64 µg/mL (≈ 165 µM)
MIC (Staphylococcus aureus [2]): 128 µg/mL (≈ 330 µM)

COc1ccc2cc3[n+](cc2c1OCCN(CCn1c([N+](=O)[O-])cnc1C)Cc1ccc(F)cc1F)CCc1cc2c(cc1-3)OCO2.[Cl-]
Stability [3]: Stable
Stability [4]: Stable
solubility at 20 h [5]: 60.6 µg/mL
logP at 24 h [6]: -0.34
MIC (Candida): 128 µg/mL
MIC (Proteus vulgaris): 64 µg/mL
MIC (Candida albicans): 64 µg/mL
MIC (Pseudomonas aeruginosa): 128 µg/mL
MIC (Shigella dysenteriae): 256 µg/mL
MIC (Escherichia coli): 128 µg/mL
MIC (Micrococcus luteus): 128 µg/mL
MIC (Bacillus subtilis): 64 µg/mL
MIC (Staphylococcus aureus [1]): 16 µg/mL
MIC (Staphylococcus aureus [2]): 16 µg/mL

COc1ccc2cc3[n+](cc2c1OCCN(CCn1cnc([N+](=O)[O-])c1)Cc1ccc(F)cc1F)CCc1cc2c(cc1-3)OCO2.[Cl-]
Stability [3]: Stable
Stability [4]: Stable
solubility at 20 h [5]: 94 µg/mL
logP at 24 h [6]: 0.5
MIC (Candida): 8 µg/mL
MIC (Proteus vulgaris): 16 µg/mL
MIC (Candida albicans): 16 µg/mL
MIC (Pseudomonas aeruginosa): 16 µg/mL
MIC (Shigella dysenteriae): 4 µg/mL
MIC (Escherichia coli): 16 µg/mL
MIC (Micrococcus luteus): 16 µg/mL
MIC (Bacillus subtilis): 32 µg/mL
MIC (Staphylococcus aureus [1]): 16 µg/mL
MIC (Staphylococcus aureus [2]): 32 µg/mL

COc1ccc2cc3[n+](cc2c1OCCN(CCn1cnc([N+](=O)[O-])c1)Cc1ccc(Cl)c(Cl)c1)CCc1cc2c(cc1-3)OCO2.[Cl-]
Stability [3]: Stable
Stability [4]: Stable
solubility at 20 h [5]: 88.5 µg/mL
logP at 24 h [6]: 0.53
MIC (Candida): 64 µg/mL
MIC (Proteus vulgaris): 16 µg/mL
MIC (Candida albicans): 16 µg/mL
MIC (Pseudomonas aeruginosa): 16 µg/mL
MIC (Shigella dysenteriae): 4 µg/mL
MIC (Escherichia coli): 16 µg/mL
MIC (Micrococcus luteus): 16 µg/mL
MIC (Bacillus subtilis): 32 µg/mL
MIC (Staphylococcus aureus [1]): 16 µg/mL
MIC (Staphylococcus aureus [2]): 64 µg/mL

COc1ccc2cc3[n+](cc2c1OCCN(CCn1cnc([N+](=O)[O-])c1)Cc1ccccc1Cl)CCc1cc2c(cc1-3)OCO2.[Cl-]
Stability [3]: Stable
Stability [4]: Stable
solubility at 20 h [5]: 95.1 µg/mL
logP at 24 h [6]: 0.51
MIC (Candida): 128 µg/mL
MIC (Proteus vulgaris): 64 µg/mL
MIC (Candida albicans): 8 µg/mL
MIC (Pseudomonas aeruginosa): 16 µg/mL
MIC (Shigella dysenteriae): 16 µg/mL
MIC (Escherichia coli): 16 µg/mL
MIC (Micrococcus luteus): 16 µg/mL
MIC (Bacillus subtilis): 4 µg/mL
MIC (Staphylococcus aureus [1]): 4 µg/mL
MIC (Staphylococcus aureus [2]): 16 µg/mL

COc1ccc2cc3[n+](cc2c1OCCN(CCn1cnc([N+](=O)[O-])c1)Cc1cccc(Cl)c1)CCc1cc2c(cc1-3)OCO2.[Cl-]
Stability [3]: Stable
Stability [4]: Stable
solubility at 20 h [5]: 50.8 µg/mL
logP at 24 h [6]: 0.57
MIC (Candida): 32 µg/mL
MIC (Proteus vulgaris): 64 µg/mL
MIC (Candida albicans): 16 µg/mL
MIC (Pseudomonas aeruginosa): 64 µg/mL
MIC (Shigella dysenteriae): 256 µg/mL
MIC (Escherichia coli): 32 µg/mL
MIC (Micrococcus luteus): 64 µg/mL
MIC (Bacillus subtilis): 32 µg/mL
MIC (Staphylococcus aureus [1]): 8 µg/mL
MIC (Staphylococcus aureus [2]): 32 µg/mL

COc1ccc2cc3[n+](cc2c1OCCN(CCn1cnc([N+](=O)[O-])c1)Cc1ccc(Cl)cc1)CCc1cc2c(cc1-3)OCO2.[Cl-]
Stability [3]: Stable
Stability [4]: Stable
solubility at 20 h [5]: 64.8 µg/mL
logP at 24 h [6]: 0.48
MIC (Candida): 16 µg/mL
MIC (Proteus vulgaris): 64 µg/mL
MIC (Candida albicans): 64 µg/mL
MIC (Pseudomonas aeruginosa): 64 µg/mL
MIC (Shigella dysenteriae): 128 µg/mL
MIC (Escherichia coli): 64 µg/mL
MIC (Micrococcus luteus): 32 µg/mL
MIC (Bacillus subtilis): 64 µg/mL
MIC (Staphylococcus aureus [1]): 32 µg/mL
MIC (Staphylococcus aureus [2]): 64 µg/mL

COc1ccc2cc3[n+](cc2c1OCCN(CCn1cncc1[N+](=O)[O-])Cc1ccc(Cl)c(Cl)c1)CCc1cc2c(cc1-3)OCO2.[Cl-]
Stability [3]: Stable
Stability [4]: Stable
solubility at 20 h [5]: 80.8 µg/mL
logP at 24 h [6]: 0.55
MIC (Candida): 64 µg/mL
MIC (Proteus vulgaris): 16 µg/mL
MIC (Candida albicans): 8 µg/mL
MIC (Pseudomonas aeruginosa): 8 µg/mL
MIC (Shigella dysenteriae): 2 µg/mL
MIC (Escherichia coli): 8 µg/mL
MIC (Micrococcus luteus): 32 µg/mL
MIC (Bacillus subtilis): 16 µg/mL
MIC (Staphylococcus aureus [1]): 8 µg/mL
MIC (Staphylococcus aureus [2]): 16 µg/mL

COc1ccc2cc3[n+](cc2c1OCCN(CCn1cncc1[N+](=O)[O-])Cc1cccc(Cl)c1)CCc1cc2c(cc1-3)OCO2.[Cl-]
Stability [3]: Stable
Stability [4]: Stable
solubility at 20 h [5]: 71.3 µg/mL
logP at 24 h [6]: 0.54
MIC (Candida): 32 µg/mL
MIC (Proteus vulgaris): 64 µg/mL
MIC (Candida albicans): 32 µg/mL
MIC (Pseudomonas aeruginosa): 16 µg/mL
MIC (Shigella dysenteriae): 256 µg/mL
MIC (Escherichia coli): 32 µg/mL
MIC (Micrococcus luteus): 32 µg/mL
MIC (Bacillus subtilis): 32 µg/mL
MIC (Staphylococcus aureus [1]): 4 µg/mL
MIC (Staphylococcus aureus [2]): 16 µg/mL
